Legend:
Assay type in all cases: functional
T47D = assay: Growth inhibition of human T47D cells incubated for 48 hrs by sulforhodamine B assay
Summary of the method: (§1)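 NCI five-dose assay, with drug stocks in DMSO diluted in medium to five concentrations (10-fold or ½-log series). Cells in RPMI 1640/5% FBS were pre-incubated 24 h, and time-zero plates were TCA-fixed at drug addition. After 48 h at 37 °C, cells were TCA-fixed, SRB-stained and read at 515 nm. GI50 is from [(Ti-Tz)/(C-Tz)]×100 = 50, TGI from Ti = Tz, and LC50 from [(Ti-Tz)/Tz]×100 = -50.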

NCI-H226 = assay: Growth inhibition of human NCI-H226 cells incubated for 48 hrs by sulforhodamine B assay
Summary of the method: (§2)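 NCI five-dose screen (0.01–100 µM; five concentrations plus control). Cells grown in RPMI 1640/5% FBS/2 mM L-glutamine and preincubated 24 h, with time-zero plates TCA-fixed. Drug exposure 48 h at 37 °C, followed by SRB protein staining and reading at 515 nm. GI50 is the concentration at [(Ti-Tz)/(C-Tz)]×100 = 50.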

BT-549 [1] = assay: Growth inhibition of human BT-549 cells at 10 uM incubated for 48 hrs by sulforhodamine B assay relative to control; details: read-out: GI
Summary of the method: (§3)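 NCI-60 single-dose screen. Cells were grown in RPMI 1640 with 5% FBS and 2 mM L-glutamine and plated 24 h before drug addition. Compound was added at one concentration in DMSO-derived medium and incubated for 48 h at 37 °C in 5% CO2. Read-out was SRB protein stain at 515 nm. Result is percent growth versus the no-drug control and the time-zero cell count; values below 0 indicate lethality.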

HOP-92 = assay: Growth inhibition of human HOP-92 cells at 10 uM incubated for 48 hrs by sulforhodamine B assay relative to control; details: read-out: GI; summary of the method: as §3
CCRF-CEM = assay: Growth inhibition of human CCRF-CEM cells incubated for 48 hrs by sulforhodamine B assay
Summary of the method: (§4)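 NCI five-dose screen covering 0.01–100 µM, prepared as 10-fold or ½-log dilutions from DMSO stock. Cells in RPMI 1640 with 5% FBS were exposed for 48 h at 37 °C after 24 h preincubation. Adherent cells were fixed with TCA (final 10%) and suspension cells were settled before fixing. Stain was SRB, read at 515 nm. GI50 = 50% reduction in net protein increase versus control, with Tz taken at drug addition.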

NCI-H522 = assay: Growth inhibition of human NCI-H522 cells incubated for 48 hrs by sulforhodamine B assay; summary of the method: as §2
UACC-257 = assay: Growth inhibition of human UACC-257 cells at 10 uM incubated for 48 hrs by sulforhodamine B assay relative to control; details: read-out: GI
Summary of the method: (§5)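 NCI one-dose screen across a 59-line panel. Cells were grown in RPMI 1640 with 5% FBS and 2 mM L-glutamine, plated and pre-incubated 24 h, then exposed to drug for 48 h at 37 °C, 5% CO2. Adherent cells were fixed with cold TCA (10% final), stained with 0.4% SRB in 1% acetic acid and read at 515 nm. Result is percent growth relative to no-drug control and time-zero cell count.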

A498 [2] = assay: Growth inhibition of human A498 cells incubated for 48 hrs by sulforhodamine B assay; summary of the method: as §1
MDA-MB-231 = assay: Growth inhibition of human MDA-MB-231 cells incubated for 48 hrs by sulforhodamine B assay; summary of the method: as §4
NCI-H23 = assay: Growth inhibition of human NCI-H23 cells at 10 uM incubated for 48 hrs by sulforhodamine B assay relative to control; details: read-out: GI
Summary of the method: (§6)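 NCI one-dose screen. Cells grown in RPMI 1640 with 5% FBS and 2 mM L-glutamine, plated and incubated 24 h at 37 °C, 5% CO2. DMSO-dissolved drug added, then 48 h further incubation. Adherent cells fixed with cold TCA, suspension cells fixed after settling. Stained with 0.4% SRB, absorbance read at 515 nm. Reported as percent growth relative to no-drug control and time-zero cell number.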

SW-620 [3] = assay: Growth inhibition of human SW-620 cells at 10 uM incubated for 48 hrs by sulforhodamine B assay relative to control; details: read-out: GI; summary of the method: as §5
ACHN = assay: Growth inhibition of human ACHN cells incubated for 48 hrs by sulforhodamine B assay; summary of the method: as §4
MOLT-4 [4] = assay: Growth inhibition of human MOLT-4 cells incubated for 48 hrs by sulforhodamine B assay; summary of the method: as §2
MDA-MB-468 = assay: Growth inhibition of human MDA-MB-468 cells incubated for 48 hrs by sulforhodamine B assay; summary of the method: as §4
Malme-3M [5] = assay: Growth inhibition of human Malme-3M cells incubated for 48 hrs by sulforhodamine B assay; summary of the method: as §2
MDA-MB-435 = assay: Growth inhibition of human MDA-MB-435 cells incubated for 48 hrs by sulforhodamine B assay; summary of the method: as §4
KM12 = assay: Growth inhibition of human KM12 cells incubated for 48 hrs by sulforhodamine B assay; summary of the method: as §4
SK-OV-3 = assay: Growth inhibition of human SK-OV-3 cells at 10 uM incubated for 48 hrs by sulforhodamine B assay relative to control; details: read-out: GI; summary of the method: as §6
MOLT-4 [6] = assay: Growth inhibition of human MOLT-4 cells at 10 uM incubated for 48 hrs by sulforhodamine B assay relative to control; details: read-out: GI; summary of the method: as §6
TK-10 = assay: Growth inhibition of human TK-10 cells at 10 uM incubated for 48 hrs by sulforhodamine B assay relative to control; details: read-out: GI; summary of the method: as §5
BT-549 [7] = assay: Growth inhibition of human BT-549 cells incubated for 48 hrs by sulforhodamine B assay; summary of the method: as §4
Malme-3M [8] = assay: Growth inhibition of human Malme-3M cells at 10 uM incubated for 48 hrs by sulforhodamine B assay relative to control; details: read-out: GI; summary of the method: as §6
SW-620 [9] = assay: Growth inhibition of human SW-620 cells incubated for 48 hrs by sulforhodamine B assay; summary of the method: as §1
IGROV-1 = assay: Growth inhibition of human IGROV-1 cells incubated for 48 hrs by sulforhodamine B assay; summary of the method: as §4
HCT-116 = assay: Growth inhibition of human HCT-116 cells incubated for 48 hrs by sulforhodamine B assay; summary of the method: as §4
U-251 = assay: Growth inhibition of human U-251 cells at 10 uM incubated for 48 hrs by sulforhodamine B assay relative to control; details: read-out: GI; summary of the method: as §5
SK-MEL-28 = assay: Growth inhibition of human SK-MEL-28 cells incubated for 48 hrs by sulforhodamine B assay; summary of the method: as §2
NCI-H322M = assay: Growth inhibition of human NCI-H322M cells at 10 uM incubated for 48 hrs by sulforhodamine B assay relative to control; details: read-out: GI; summary of the method: as §6
PC-3 = assay: Growth inhibition of human PC-3 cells incubated for 48 hrs by sulforhodamine B assay; summary of the method: as §2
OVCAR-4 = assay: Growth inhibition of human OVCAR-4 cells at 10 uM incubated for 48 hrs by sulforhodamine B assay relative to control; details: read-out: GI; summary of the method: as §6
LOX IMVI = assay: Growth inhibition of human LOX IMVI cells incubated for 48 hrs by sulforhodamine B assay; summary of the method: as §4
NCI-H460 = assay: Growth inhibition of human NCI-H460 cells incubated for 48 hrs by sulforhodamine B assay; summary of the method: as §2
A498 [10] = assay: Growth inhibition of human A498 cells at 10 uM incubated for 48 hrs by sulforhodamine B assay relative to control; details: read-out: GI; summary of the method: as §5

| SMILES | GI50 (T47D) | GI50 (NCI-H226) | inhibition of growth at 10 µM (BT-549 [1]) | inhibition of growth at 10 µM (HOP-92) | GI50 (CCRF-CEM) | GI50 (NCI-H522) | inhibition of growth at 10 µM (UACC-257) | GI50 (A498 [2]) | GI50 (MDA-MB-231) | inhibition of growth at 10 µM (NCI-H23) | inhibition of growth at 10 µM (SW-620 [3]) | GI50 (ACHN) | GI50 (MOLT-4 [4]) | GI50 (MDA-MB-468) | GI50 (Malme-3M [5]) | GI50 (MDA-MB-435) | GI50 (KM12) | inhibition of growth at 10 µM (SK-OV-3) | inhibition of growth at 10 µM (MOLT-4 [6]) | inhibition of growth at 10 µM (TK-10) | further results |
| --- | --- | --- | --- | --- | --- | --- | --- | --- | --- | --- | --- | --- | --- | --- | --- | --- | --- | --- | --- | --- | --- |
| COc1cc2nc(-c3ccc(Cl)cc3)cc(OCCCN3CCCC3)c2cc1OC | 1.02 µM | 0.898 µM | 62% | 62% | 2.14 µM | 2.36 µM | 62% | 2.19 µM | 0.907 µM | 62% | 62% | 1.93 µM | 1.5 µM | 1.28 µM | 1.68 µM | 2.72 µM | 2.46 µM | 62% | 62% | 62% | GI50 (BT-549 [7]): 1.77 µM; inhibition of growth at 10 µM (Malme-3M [8]): 62%; GI50 (SW-620 [9]): 3.12 µM; GI50 (IGROV-1): 0.881 µM; GI50 (HCT-116): 0.699 µM; inhibition of growth at 10 µM (U-251): 62%; GI50 (SK-MEL-28): 1.48 µM; inhibition of growth at 10 µM (NCI-H322M): 62%; GI50 (PC-3): 1.76 µM; inhibition of growth at 10 µM (OVCAR-4): 62%; GI50 (LOX IMVI): 0.191 µM; TGI (LOX IMVI): 0.446 µM; GI50 (NCI-H460): 0.823 µM; inhibition of growth at 10 µM (A498 [10]): 62% |
| COc1cc2nc(-c3ccc(Cl)cc3)cc(OCCCN3CCOCC3)c2cc1OC | 1.96 µM | 0.997 µM | 62% | 62% | 3.35 µM | 2.17 µM | 62% | 1.59 µM | 1.01 µM | 62% | 62% | 3.64 µM | 2.85 µM | 1.83 µM | 2.01 µM | 1.9 µM | 3.87 µM | 62% | 62% | 62% | GI50 (BT-549 [7]): 2.59 µM; inhibition of growth at 10 µM (Malme-3M [8]): 62%; GI50 (SW-620 [9]): 3.57 µM; GI50 (IGROV-1): 0.99 µM; GI50 (HCT-116): 1.59 µM; inhibition of growth at 10 µM (U-251): 62%; GI50 (SK-MEL-28): 1.52 µM; inhibition of growth at 10 µM (NCI-H322M): 62%; GI50 (PC-3): 2.63 µM; inhibition of growth at 10 µM (OVCAR-4): 62%; GI50 (LOX IMVI): 0.217 µM; TGI (LOX IMVI): 0.592 µM; GI50 (NCI-H460): 0.958 µM; inhibition of growth at 10 µM (A498 [10]): 62% |
| COc1cc2nc(-c3ccc(Cl)cc3)cc(OCCCN3CCCCC3)c2cc1OC | 1.31 µM | 1.12 µM | 62% | 62% | 2.79 µM | 3.28 µM | 62% | 1.4 µM | 0.666 µM | 62% | 62% | 2.45 µM | 2.04 µM | 1.39 µM | 1.74 µM | 2.44 µM | 3.07 µM | 62% | 62% | 62% | GI50 (BT-549 [7]): 1.43 µM; inhibition of growth at 10 µM (Malme-3M [8]): 62%; GI50 (SW-620 [9]): 3.09 µM; GI50 (IGROV-1): 0.838 µM; GI50 (HCT-116): 0.828 µM; inhibition of growth at 10 µM (U-251): 62%; GI50 (SK-MEL-28): 1.45 µM; inhibition of growth at 10 µM (NCI-H322M): 62%; GI50 (PC-3): 1.74 µM; inhibition of growth at 10 µM (OVCAR-4): 62%; GI50 (LOX IMVI): 0.189 µM; TGI (LOX IMVI): 0.435 µM; GI50 (NCI-H460): 0.842 µM; inhibition of growth at 10 µM (A498 [10]): 62% |

— ChEMBL document CHEMBL4732237, “Discovery of 4-alkoxy-2-aryl-6,7-dimethoxyquinolines as a new class of topoisomerase I inhibitors endowed with potent in vitro anticancer activity” (2021)
